Measurements taken from ChEMBL document CHEMBL3425405, “Discovery of Small Molecules for Up-Regulating the Translation of Antiamyloidogenic Secretase, a Disintegrin and Metalloproteinase 10 (ADAM10), by Binding to the G-Quadruplex-Forming Sequence in the 5' Untranslated Region (UTR) of Its mRNA” (J Med Chem, 2015).
Calls of active or inactive are those of the source. The rule behind the calls is not given here.

Key:
[1] = Binding affinity to ADAM10 A10-RNA QGRS (unknown origin) assessed as increase in RNA-ligand complexes at 0.5 to 10 fold excess compound level by native gel electrophoresis method
In short: (§1)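 A10-RNA-Wt labeled with Cy3/Cy5 folded in 100 mM KCl, 10 mM Tris-HCl, 0.1 mM EDTA (pH 7.5): 95 °C for 5 min, then cooled to room temperature over 90 min. RNA (2 μM) incubated 5 min at room temperature in the dark with 0, 0.5, 1, 5 or 10-fold excess compound. Run on native 16% polyacrylamide gel at 4 °C.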

HEK-APP = experiment: Binding affinity to ADAM10 A10-RNA QGRS (unknown origin) transfected in HEK-APP cells assessed as change in ADAM10 mRNA expression at 0.5 to 1.5 uM after 48 hrs by RT-PCR method; format: cell-based
In short: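 HEK-APP cells cultured 48 h with 0, 0.5, 0.75, 1 or 1.5 μM compound. Total RNA isolated and ADAM10 mRNA measured by RT-PCR, normalized to β-actin.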

[2] = target: T1, Disintegrin and metalloproteinase domain-containing protein 10 (Homo sapiens) (UniProt O14672); experiment: Activation of human recombinant ADAM10 assessed as increase in enzyme activity at 0.25 to 4 uM pre-incubated for 20 mins before fluorogenic alpha-secretase substrate addition and measured 1 hr post substrate addition by monochromator-based multimode microplate reader based method
T1 sequence (whole entry): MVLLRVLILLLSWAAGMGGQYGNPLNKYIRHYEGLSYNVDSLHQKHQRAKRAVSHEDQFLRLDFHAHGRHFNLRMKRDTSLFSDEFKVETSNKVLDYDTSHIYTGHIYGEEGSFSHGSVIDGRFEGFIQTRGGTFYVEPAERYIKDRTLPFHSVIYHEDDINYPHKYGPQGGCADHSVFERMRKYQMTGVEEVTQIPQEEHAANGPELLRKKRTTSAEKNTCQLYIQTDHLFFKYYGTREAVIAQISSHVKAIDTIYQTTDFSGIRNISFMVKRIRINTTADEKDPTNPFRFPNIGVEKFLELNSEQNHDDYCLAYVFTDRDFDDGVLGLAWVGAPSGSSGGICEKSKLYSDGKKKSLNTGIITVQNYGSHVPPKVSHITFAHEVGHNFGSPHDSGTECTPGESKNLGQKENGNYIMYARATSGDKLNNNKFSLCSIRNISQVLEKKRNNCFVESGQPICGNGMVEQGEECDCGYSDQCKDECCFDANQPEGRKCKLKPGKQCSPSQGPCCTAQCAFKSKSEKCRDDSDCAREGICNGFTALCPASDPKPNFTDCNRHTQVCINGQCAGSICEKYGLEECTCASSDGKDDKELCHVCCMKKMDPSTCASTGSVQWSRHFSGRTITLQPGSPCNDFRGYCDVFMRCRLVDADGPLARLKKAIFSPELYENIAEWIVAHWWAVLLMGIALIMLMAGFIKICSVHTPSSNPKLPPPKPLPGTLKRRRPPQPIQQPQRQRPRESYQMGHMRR
In short: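 Recombinant human ADAM10 (50 ng total protein per sample) preincubated 20 min with 0, 0.25, 0.5, 1, 2, 4 μM compound. Then 2× reaction buffer added (50 μM Tris, 4 μM ZnCl2, 0.01% Brij-35, pH 9.0) with 20 μM fluorogenic α-secretase substrate. Incubated 1 h at 37 °C in the dark; fluorescence read at ex 340/em 490 nm.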

[3] = Binding affinity to ADAM10 A10-RNA QGRS (unknown origin) assessed as reduction in RNA G-quadruplex bands at 0.5 to 10 fold excess compound level by native gel electrophoresis method; in short: as §1
HEK293 [4] = experiment: Effect on APP protein expression in APP expressing HEK cells at 0.5 to 1.5 uM after 48 hrs by Western blotting method; format: functional, cell-based; conditions: Homo sapiens
In short: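 HEK-APP cells (DMEM, 10% FBS, 2 mM glutamine, 0.2 mg/mL G418) treated with 0, 0.5, 0.75, 1 or 1.5 μM compound for 48 h. Lysates in Tris/NaCl/EDTA/1% Triton buffer immunoblotted for ADAM10, APP and β-actin; conditioned medium blotted for sAPPα. Signal by densitometry, normalized to β-actin, relative to blank control; mean ± SD, three independent experiments.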

HeLa [5] = experiment: Binding affinity to Bcl-2 RNA QGRS (unknown origin) transfected in human HeLa cells assessed as increase in ADAM10 translation efficiency at 2.5 uM after 24 hrs by Renilla/firefly dual luciferase reporter assay; format: cell-based
In short: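 HeLa cells carrying luciferase reporter plasmids with the N-Ras, Bcl-2 or VEGF 5′-UTR quadruplex (or its mutant) treated with compound up to 2.5 μM for 24 h. Renilla/firefly luciferase activity then measured.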

HeLa [6] = experiment: Binding affinity to ADAM10 A10-mutant RNA QGRS (unknown origin) transfected in human HeLa cells assessed as increase in ADAM10 translation efficiency at 0.5 to 2.5 uM after 24 hrs by Renilla/firefly dual luciferase reporter assay; format: cell-based
In short: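 HeLa cells transfected with 0.8 μg A10-Wt, A10-Mut or A10-Del plasmid (G-quadruplex motif upstream of Renilla in psiCHECK-2). Screening: 24 h at a single 2 μM concentration. Follow-up: plasmid for 12 h, then 0, 0.5, 1 or 2.5 μM for 24 h. Renilla normalized to firefly, relative to untreated control; mean ± SD of three independent measurements.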

HeLa [7] = experiment: Binding affinity to ADAM10 5'-UTR RNA QGRS (unknown origin) transfected in human HeLa cells assessed as increase in ADAM10 translation efficiency at 1 uM after 24 hrs by Renilla/firefly dual luciferase reporter assay; format: cell-based
In short: (§2)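 HeLa cells transfected with 0.8 μg 5′UTR-Wt or 5′UTR-Mut dual-luciferase plasmid. After 12 h, incubated 24 h with 0, 0.5, 1 or 2.5 μM compound. Renilla luciferase normalized to firefly and expressed relative to the ligand-free control; mean ± SD of three independent experiments, each in triplicate.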

HeLa [8] = experiment: Binding affinity to ADAM10 5'-UTR mutant RNA QGRS (unknown origin) transfected in human HeLa cells assessed as increase in ADAM10 translation efficiency at 1 uM after 24 hrs by Renilla/firefly dual luciferase reporter assay; format: cell-based; in short: as §2
[9] = Selectivity index, ratio of affinity to Bcl-2 RNA QGRS (unknown origin) to ADAM10 A10-Wt RNA QGRS (unknown origin) by Renilla/firefly dual luciferase reporter assay
HEK293 [10] = experiment: Reduction in Abeta40 protein production in APP expressing HEK cells at 0.5 to 1.5 uM after 48 hrs by ELISA method; format: functional, cell-based; conditions: Homo sapiens
In short: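 HEK-APP cells treated 48 h with increasing compound concentrations (0.75, 1, 1.5 μM). Secreted Aβ40 in equal amounts of conditioned medium quantified by sandwich ELISA. Values expressed relative to blank control; mean ± SD of three independent experiments.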

Activity [1]: Active
Activity [2]: Active
Activity [3]: Active
Selectivity Index [9]: 3
Structure (SMILES): CCn1c2ccccc2c2cc(/C=C/c3cc(N4CCN(C)CC4)c4ccccc4[n+]3C)ccc21.[I-]
Activity (HEK-APP): inactive
Activity (HEK293 [4]): inactive
Activity (HeLa [5]): 20%
Activity (HeLa [6]): inactive
Activity (HeLa [7]): 22.5%
Activity (HeLa [8]): inactive
Activity (HEK293 [10]): Dose-dependent effect
